# Laboratory results reported in ChEMBL document CHEMBL3108756, “Evaluation of aminohydantoins as a novel class of antimalarial agents” (ACS Med Chem Lett, 2014).
# Active and inactive are the calls of the source. No cut-off for these calls is given here.
# Tested on: not listed separately
# Assay: Plasma concentration in Plasmodium chabaudi ASS infected NIH mouse at 110 mg/kg, po qd measured 30 mins after post last dose on day 3
# Assay type: ADME, organism-based
# Parameters: dose 110 mg/kg, route oral
# Conditions: not given
row,SMILES,concentration at 0.5 h
1,COc1ccc(C2(c3ccc(OC)cc3)NC(=N)N(C3CCOCC3)C2=O)cc1,4140 ng/mL

# Tested on: not listed separately
# Assay: Plasma concentration in Plasmodium chabaudi ASS infected NIH mouse at 110 mg/kg, po qd measured 24 hrs after post last dose on day 3
# Assay type: ADME, organism-based
# Parameters: dose 110 mg/kg, route oral
# Conditions: not given
# Summary of the method: (§1)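 P. chabaudi-infected mice were dosed orally once daily for four days, starting four hours post-infection. Plasma compound levels were measured at 1, 6 and 24 h after the last dose on Day 3.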
row,SMILES,concentration at 24 h
1,COc1ccc(C2(c3ccc(OC)cc3)NC(=N)N(C3CCOCC3)C2=O)cc1,29 ng/mL

# Tested on: not listed separately
# Assay: Plasma concentration in Plasmodium chabaudi ASS infected NIH mouse at 100 mg/kg, po qd measured 6 hrs after post last dose on day 3
# Assay type: ADME, organism-based
# Parameters: dose 100 mg/kg, route oral
# Conditions: not given
# Summary of the method: as §1
row,SMILES,concentration at 6 h
1,COc1ccc(C2(c3ccc(OC)cc3)NC(=N)N(CC3CCCCC3)C2=O)cc1,2190 ng/mL
2,COc1ccc(C2(c3ccc(OC)cc3)NC(=N)N(CC3CCOCC3)C2=O)cc1,3030 ng/mL

# Tested on: not listed separately
# Assay: Plasma concentration in Plasmodium chabaudi ASS infected NIH mouse at 100 mg/kg, po qd measured 24 hrs after post last dose on day 3
# Assay type: ADME, organism-based
# Parameters: dose 100 mg/kg, route oral
# Conditions: not given
# Summary of the method: as §1
row,SMILES,concentration at 24 h
1,COc1ccc(C2(c3ccc(OC)cc3)NC(=N)N(CC3CCCCC3)C2=O)cc1,7 ng/mL
2,COc1ccc(C2(c3ccc(OC)cc3)NC(=N)N(CC3CCOCC3)C2=O)cc1,123 ng/mL

# Tested on: not listed separately
# Assay: Plasma concentration in Plasmodium chabaudi ASS infected NIH mouse at 100 mg/kg, po qd measured 1 hr after post last dose on day 3
# Assay type: ADME, organism-based
# Parameters: dose 100 mg/kg, route oral
# Conditions: not given
# Summary of the method: as §1
row,SMILES,concentration at 1 h
1,COc1ccc(C2(c3ccc(OC)cc3)NC(=N)N(CC3CCCCC3)C2=O)cc1,2520 ng/mL
2,COc1ccc(C2(c3ccc(OC)cc3)NC(=N)N(CC3CCOCC3)C2=O)cc1,10400 ng/mL

# Tested on: Plasmodium chabaudi
# Assay: Antimalarial activity against Plasmodium chabaudi ASS infected in NIH mouse assessed as inhibition of parasitemia at 110 mg/kg, po qd for 4 days
# Assay type: functional
# Conditions: 96 h
# Summary of the method: (§2)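 Mice infected with P. chabaudi were given oral doses once daily for four days, starting four hours after infection. Parasitemia was read on Day 4 postinoculation and expressed as percent inhibition of parasitemia.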
row,SMILES,inhibition in vivo at 110 mg/kg
1,COc1ccc(C2(c3ccc(OC)cc3)NC(=N)N(C3CCOCC3)C2=O)cc1,63%

# Tested on: Plasmodium chabaudi
# Assay: Antimalarial activity against Plasmodium chabaudi ASS infected in NIH mouse assessed as inhibition of parasitemia at 100 mg/kg, po qd for 4 days
# Assay type: functional
# Conditions: 96 h
# Summary of the method: as §2
row,SMILES,inhibition in vivo at 100 mg/kg
1,COc1ccc(C2(c3ccc(OC)cc3)NC(=N)N(CC3CCCCC3)C2=O)cc1,73%
2,COc1ccc(C2(c3ccc(OC)cc3)NC(=N)N(CC3CCOCC3)C2=O)cc1,41%

# Tested on: Plasmodium chabaudi
# Assay: Antimalarial activity against Plasmodium chabaudi ASS infected in NIH mouse assessed as inhibition of parasitemia at 4.5 mg/kg, po qd for 4 days
# Assay type: functional
# Conditions: 96 h
# Summary of the method: as §2
row,SMILES,inhibition in vivo at 4.5 mg/kg
1,CCN(CC)CCCC(C)Nc1ccnc2cc(Cl)ccc12 (stereo not given) [CHLOROQUINE],100%

# Molecular target: Cytochrome P450 3A4 (Homo sapiens, UniProt P08684)
# Sequence (P08684 whole entry): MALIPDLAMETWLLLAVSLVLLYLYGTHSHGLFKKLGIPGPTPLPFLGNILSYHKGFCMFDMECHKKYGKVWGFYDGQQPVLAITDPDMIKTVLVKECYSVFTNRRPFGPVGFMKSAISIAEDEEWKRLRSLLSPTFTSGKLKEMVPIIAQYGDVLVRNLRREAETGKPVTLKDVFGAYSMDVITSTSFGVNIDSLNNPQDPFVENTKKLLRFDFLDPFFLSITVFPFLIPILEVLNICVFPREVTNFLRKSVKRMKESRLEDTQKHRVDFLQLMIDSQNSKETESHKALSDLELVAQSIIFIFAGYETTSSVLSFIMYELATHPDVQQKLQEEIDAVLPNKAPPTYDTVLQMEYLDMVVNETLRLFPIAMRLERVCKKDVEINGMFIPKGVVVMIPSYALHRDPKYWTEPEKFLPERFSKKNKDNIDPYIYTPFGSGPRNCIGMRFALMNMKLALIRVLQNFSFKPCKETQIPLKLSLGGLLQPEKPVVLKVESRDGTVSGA
# Assay: Inhibition of human recombinant CYP3A4 after 30 mins
# Assay type: ADME
# Conditions: recombinant enzyme, 0.5 h
row,SMILES,inhibition (INH)
1,COc1ccc(C2(c3ccc(OC)cc3)NC(=N)N(CC3CCCCC3)C2=O)cc1,Active
2,COc1ccc(C2(c3ccc(OC)cc3)NC(=N)N(CC3CCOCC3)C2=O)cc1,Active
3,COc1ccc(C2(c3ccc(OC)cc3)NC(=N)N(C3CCOCC3)C2=O)cc1,Active

# Molecular target: Cytochrome P450 2C19 (Homo sapiens, UniProt P33261)
# Sequence (P33261 whole entry): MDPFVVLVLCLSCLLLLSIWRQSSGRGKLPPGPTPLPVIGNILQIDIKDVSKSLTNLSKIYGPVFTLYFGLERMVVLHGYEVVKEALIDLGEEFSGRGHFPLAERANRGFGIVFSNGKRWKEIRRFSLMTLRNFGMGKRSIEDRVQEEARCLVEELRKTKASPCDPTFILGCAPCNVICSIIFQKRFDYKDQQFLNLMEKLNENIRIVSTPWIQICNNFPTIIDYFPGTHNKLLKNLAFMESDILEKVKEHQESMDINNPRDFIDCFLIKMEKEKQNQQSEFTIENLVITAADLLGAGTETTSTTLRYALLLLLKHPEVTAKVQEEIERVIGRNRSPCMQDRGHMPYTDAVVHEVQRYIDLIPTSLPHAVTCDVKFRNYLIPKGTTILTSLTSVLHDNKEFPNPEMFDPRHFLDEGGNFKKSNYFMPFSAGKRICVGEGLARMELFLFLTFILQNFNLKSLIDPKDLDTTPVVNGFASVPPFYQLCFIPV
# Assay: Inhibition of human recombinant CYP2C19 after 30 mins
# Assay type: ADME
# Conditions: recombinant enzyme, 0.5 h
row,SMILES,inhibition (INH)
1,COc1ccc(C2(c3ccc(OC)cc3)NC(=N)N(CC3CCCCC3)C2=O)cc1,Not Active
2,COc1ccc(C2(c3ccc(OC)cc3)NC(=N)N(CC3CCOCC3)C2=O)cc1,Not Active
3,COc1ccc(C2(c3ccc(OC)cc3)NC(=N)N(C3CCOCC3)C2=O)cc1,Not Active

# Molecular target: Cytochrome P450 2D6 (Homo sapiens, UniProt P10635)
# Sequence (P10635 whole entry): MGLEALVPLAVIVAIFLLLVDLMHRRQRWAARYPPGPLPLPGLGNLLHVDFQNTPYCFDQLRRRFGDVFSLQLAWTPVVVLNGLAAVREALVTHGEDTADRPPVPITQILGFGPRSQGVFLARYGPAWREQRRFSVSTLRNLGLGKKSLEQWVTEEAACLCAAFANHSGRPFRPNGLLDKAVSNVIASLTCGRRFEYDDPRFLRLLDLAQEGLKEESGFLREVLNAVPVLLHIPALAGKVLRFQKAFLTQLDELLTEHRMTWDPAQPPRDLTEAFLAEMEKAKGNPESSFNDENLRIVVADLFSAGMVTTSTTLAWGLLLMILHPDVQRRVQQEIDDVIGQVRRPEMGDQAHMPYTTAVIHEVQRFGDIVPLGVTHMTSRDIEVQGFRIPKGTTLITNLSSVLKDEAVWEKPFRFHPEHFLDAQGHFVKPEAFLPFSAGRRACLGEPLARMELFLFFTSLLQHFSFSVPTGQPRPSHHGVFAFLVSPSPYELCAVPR
# Assay: Inhibition of human recombinant CYP2D6 after 30 mins
# Assay type: ADME
# Conditions: recombinant enzyme, 0.5 h
row,SMILES,inhibition (INH)
1,COc1ccc(C2(c3ccc(OC)cc3)NC(=N)N(CC3CCCCC3)C2=O)cc1,Not Active
2,COc1ccc(C2(c3ccc(OC)cc3)NC(=N)N(CC3CCOCC3)C2=O)cc1,Not Active
3,COc1ccc(C2(c3ccc(OC)cc3)NC(=N)N(C3CCOCC3)C2=O)cc1,Not Active

# Molecular target: Cytochrome P450 2C9 (Homo sapiens, UniProt P11712)
# Sequence (P11712 whole entry): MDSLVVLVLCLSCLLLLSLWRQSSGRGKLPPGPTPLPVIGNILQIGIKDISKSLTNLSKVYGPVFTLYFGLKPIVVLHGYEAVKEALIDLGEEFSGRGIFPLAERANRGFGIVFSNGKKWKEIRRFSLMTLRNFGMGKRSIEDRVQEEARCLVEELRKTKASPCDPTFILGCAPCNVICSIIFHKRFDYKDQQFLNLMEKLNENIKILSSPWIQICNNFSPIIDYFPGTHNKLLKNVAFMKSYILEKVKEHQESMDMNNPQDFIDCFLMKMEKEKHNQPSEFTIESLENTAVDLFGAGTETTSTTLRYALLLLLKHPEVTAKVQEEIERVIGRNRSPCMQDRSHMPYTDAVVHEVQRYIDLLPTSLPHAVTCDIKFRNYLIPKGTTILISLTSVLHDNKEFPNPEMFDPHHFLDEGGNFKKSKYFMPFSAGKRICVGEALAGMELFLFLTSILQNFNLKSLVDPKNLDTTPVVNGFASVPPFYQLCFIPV
# Assay: Inhibition of human recombinant CYP2C9 after 30 mins
# Assay type: ADME
# Conditions: recombinant enzyme, 0.5 h
row,SMILES,inhibition (INH)
1,COc1ccc(C2(c3ccc(OC)cc3)NC(=N)N(CC3CCCCC3)C2=O)cc1,Not Active
2,COc1ccc(C2(c3ccc(OC)cc3)NC(=N)N(CC3CCOCC3)C2=O)cc1,Not Active
3,COc1ccc(C2(c3ccc(OC)cc3)NC(=N)N(C3CCOCC3)C2=O)cc1,Not Active

# Molecular target: T1, Cytochrome P450 1A2 (Homo sapiens, UniProt P05177)
# T1 sequence (P05177 whole entry): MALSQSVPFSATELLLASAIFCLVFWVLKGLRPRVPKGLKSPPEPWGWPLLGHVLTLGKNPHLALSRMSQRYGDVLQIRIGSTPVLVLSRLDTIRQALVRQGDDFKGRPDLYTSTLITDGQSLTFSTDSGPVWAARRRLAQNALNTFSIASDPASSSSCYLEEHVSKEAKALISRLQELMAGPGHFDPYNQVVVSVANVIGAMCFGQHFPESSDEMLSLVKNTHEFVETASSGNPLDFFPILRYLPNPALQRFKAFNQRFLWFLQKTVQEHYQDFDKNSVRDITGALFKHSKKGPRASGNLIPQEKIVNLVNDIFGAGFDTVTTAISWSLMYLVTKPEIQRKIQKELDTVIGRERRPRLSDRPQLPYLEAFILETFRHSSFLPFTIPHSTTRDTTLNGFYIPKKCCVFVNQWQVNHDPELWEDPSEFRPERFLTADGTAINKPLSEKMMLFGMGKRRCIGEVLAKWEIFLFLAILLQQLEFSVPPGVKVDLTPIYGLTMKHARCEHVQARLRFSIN
# Assay: Inhibition of human recombinant CYP1A2 after 30 mins
# Assay type: ADME
# Conditions: recombinant enzyme, 0.5 h
row,SMILES,inhibition (INH)
1,COc1ccc(C2(c3ccc(OC)cc3)NC(=N)N(CC3CCCCC3)C2=O)cc1,Not Active
2,COc1ccc(C2(c3ccc(OC)cc3)NC(=N)N(CC3CCOCC3)C2=O)cc1,Not Active
3,COc1ccc(C2(c3ccc(OC)cc3)NC(=N)N(C3CCOCC3)C2=O)cc1,Not Active

# Tested on: HepG2
# Assay: Cytotoxicity against human HepG2 cells after 72 hrs
# Assay type: cell-based
# Conditions: hepg2, 72 h
row,SMILES,Activity
1,COc1ccc(C2(c3ccc(OC)cc3)NC(=N)N(CC3CCCCC3)C2=O)cc1,Toxic
2,COc1ccc(C2(c3ccc(OC)cc3)NC(=N)N(CC3CCOCC3)C2=O)cc1,Toxic
3,COc1ccc(C2(c3ccc(OC)cc3)NC(=N)N(C3CCOCC3)C2=O)cc1,Toxic

# Tested on: Plasmodium falciparum
# Assay: Antimalarial activity against chloroquine-sensitive Plasmodium falciparum 3D7 infected in […] after 48 hrs by SYBR Green I-based fluorescence method
# Assay type: functional, organism-based
# Conditions: not given
row,SMILES,inhibition
1,COc1ccc(C2(c3ccc(OC)cc3)NC(=N)N(CC3CCCCC3)C2=O)cc1,Active
2,COc1ccc(C2(c3ccc(OC)cc3)NC(=N)N(CC3CCOCC3)C2=O)cc1,Active
3,COc1ccc(C2(c3ccc(OC)cc3)NC(=N)N(C3CCOCC3)C2=O)cc1,Active

# Tested on: Plasmodium falciparum
# Assay: Antimalarial activity against chloroquine and pyrimethamine-resistant Plasmodium falciparum Dd2 infected in […] after 48 hrs by SYBR Green I-based fluorescence method
# Assay type: functional
# Conditions: not given
row,SMILES,inhibition
1,COc1ccc(C2(c3ccc(OC)cc3)NC(=N)N(CC3CCCCC3)C2=O)cc1,Active
2,COc1ccc(C2(c3ccc(OC)cc3)NC(=N)N(CC3CCOCC3)C2=O)cc1,Active
3,COc1ccc(C2(c3ccc(OC)cc3)NC(=N)N(C3CCOCC3)C2=O)cc1,Active

# Tested on: not listed separately
# Assay: Selectivity ratio of IC50 for human cathepsin E to IC50 for Plasmodium falciparum plasmepsin-2
# Conditions: not given
row,Ratio IC50,SMILES
1,200,N=C1NC(c2ccccc2)(c2cccc(-c3cccnc3)c2)C(=O)N1C1CCCCC1 (racemic)

# Tested on: not listed separately
# Assay: Selectivity ratio of IC50 for human cathepsin D to IC50 for Plasmodium falciparum plasmepsin-2
# Conditions: not given
row,Ratio IC50,SMILES
1,> 1000,N=C1NC(c2ccccc2)(c2cccc(-c3cccnc3)c2)C(=O)N1C1CCCCC1 (racemic)

# Tested on: not listed separately
# Assay: Selectivity ratio of IC50 for human BACE1 to IC50 for Plasmodium falciparum plasmepsin-2
# Conditions: not given
row,Ratio IC50,SMILES
1,> 1000,N=C1NC(c2ccccc2)(c2cccc(-c3cccnc3)c2)C(=O)N1C1CCCCC1 (racemic)

# Molecular target: Plasmepsin V (Plasmodium falciparum (isolate 3D7)) (UniProt Q8I6Z5)
# Sequence (Q8I6Z5 whole entry, looked up): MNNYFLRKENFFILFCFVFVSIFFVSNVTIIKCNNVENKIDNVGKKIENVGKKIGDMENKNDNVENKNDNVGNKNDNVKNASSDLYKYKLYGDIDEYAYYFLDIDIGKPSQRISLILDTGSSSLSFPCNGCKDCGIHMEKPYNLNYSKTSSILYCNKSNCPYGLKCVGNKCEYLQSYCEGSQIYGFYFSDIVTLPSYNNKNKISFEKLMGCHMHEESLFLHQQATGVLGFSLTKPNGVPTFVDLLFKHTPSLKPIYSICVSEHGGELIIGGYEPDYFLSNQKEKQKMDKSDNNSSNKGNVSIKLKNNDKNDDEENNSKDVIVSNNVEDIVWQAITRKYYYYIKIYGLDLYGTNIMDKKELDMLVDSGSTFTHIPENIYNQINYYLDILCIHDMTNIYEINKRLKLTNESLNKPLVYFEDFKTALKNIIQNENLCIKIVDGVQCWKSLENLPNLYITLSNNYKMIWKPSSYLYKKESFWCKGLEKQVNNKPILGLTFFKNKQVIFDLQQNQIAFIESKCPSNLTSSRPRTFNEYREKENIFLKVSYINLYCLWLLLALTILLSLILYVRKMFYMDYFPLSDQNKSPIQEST
# Assay: (§3) Inhibition of Plasmodium falciparum […] plasmepsin-5 using DABCYL-GNKRTLAQKQG-EDANS as substrate measured every 15 mins of 75 mins by fluorescence assay
# Conditions: not given
row,inhibition,SMILES
1,inactive,N=C1NC(c2ccccc2)(c2cccc(-c3cccnc3)c2)C(=O)N1C1CCCCC1 (racemic)
2,inactive,COc1cccc(C2(c3cccc(OC)c3)NC(=N)N(C3CCCCC3)C2=O)c1

# Molecular target: Plasmepsin V (Plasmodium falciparum (isolate 3D7), UniProt Q8I6Z5)
# Sequence (Q8I6Z5 whole entry): as the sequence (Q8I6Z5 whole entry, looked up) above
# Assay: as §3
# Conditions: not given
row,IC50,SMILES
1,> 20000 nM,Cc1cccc(C)c1OCC(=O)N[C@@H](Cc1ccccc1)[C@@H](O)C[C@H](Cc1ccccc1)NC(=O)[C@H](C(C)C)N1CCCNC1=O [LOPINAVIR]

# Tested on: Plasmodium falciparum
# Assay: Antimalarial activity against chloroquine-sensitive Plasmodium falciparum 3D7 infected in […] after 72 hrs by SYBR Green I-based fluorescence method
# Assay type: functional, organism-based
# Conditions: not given
row,SMILES,inhibition
1,COc1ccc(C2(c3ccc(OC)cc3)NC(=O)N(C3CCCCC3)C2=O)cc1,inactive
2,COc1ccc(C2(c3ccc(OC)cc3)NC(=S)N(C3CCCCC3)C2=O)cc1,inactive

# Same assay, conditions: 3D7, 72 h
row,SMILES,IC50
1,N=C1NC(c2ccccc2)(c2ccccc2)C(=O)N1Cc1ccccc1,8290 nM
2,CC(C)(C)N1C(=N)NC(c2ccccc2)(c2ccccc2)C1=O,> 100000 nM
3,CCC(CN1C(=N)NC(c2ccc(OC)cc2)(c2ccc(OC)cc2)C1=O)c1ccccc1 (stereo not given),244 nM
4,COc1ccc(C2(c3ccc(OC)cc3)NC(=N)N(CCc3ccccc3)C2=O)cc1,2380 nM
5,COc1ccc(C2(c3ccc(OC)cc3)NC(=N)N(C3CCN(C)CC3)C2=O)cc1,697 nM
6,COc1ccc(C2(c3ccc(OC)cc3)NC(=N)N(C(C)C)C2=O)cc1,1660 nM
7,COc1ccc(C2(c3ccc(OC)cc3)NC(=N)N(CC3CCCCC3)C2=O)cc1,383 nM
8,COc1ccc(C2(c3ccc(OC)cc3)NC(=N)N(CC3CCOCC3)C2=O)cc1,463 nM
9,COc1ccc(C2(c3ccc(OC)cc3)NC(=N)N(C3CCOCC3)C2=O)cc1,459 nM

# Now from value to compound:
row,IC50,SMILES
1,611 nM,COc1ccc(C2(c3ccc(OC)cc3)NC(=N)N(C3CCCC3)C2=O)cc1
2,3850 nM,N=C1NC(c2ccccc2)(c2ccccc2)C(=O)N1C1CCCCC1
3,1070 nM,N=C1NC(c2ccc(Cl)cc2)(c2ccc(Cl)cc2)C(=O)N1C1CCCCC1
4,4110 nM,COc1ccc(C2(c3ccc(OC)cc3)NC(=N)N(C3CC3)C2=O)cc1
5,1810 nM,COc1ccc(C2(c3cccc(-c4ccccn4)c3)NC(=N)N(C3CCCCC3)C2=O)cc1 (racemic)
6,427 nM,COc1ccc(C2(c3ccc(OC)cc3)NC(=N)N(C3CCCCCC3)C2=O)cc1
7,750 nM,N=C1NC(c2ccccc2)(c2cccc(-c3cccnc3)c2)C(=O)N1C1CCCCC1 (racemic)
8,1060 nM,N=C1NC(c2cccc(Cl)c2)(c2cccc(Cl)c2)C(=O)N1C1CCCCC1
9,768 nM,COc1cccc(C2(c3cccc(OC)c3)NC(=N)N(C3CCCCC3)C2=O)c1

# Molecular target: Plasmepsin II (Plasmodium falciparum) (UniProt P46925)
# Sequence (P46925 125-453 limits assumed): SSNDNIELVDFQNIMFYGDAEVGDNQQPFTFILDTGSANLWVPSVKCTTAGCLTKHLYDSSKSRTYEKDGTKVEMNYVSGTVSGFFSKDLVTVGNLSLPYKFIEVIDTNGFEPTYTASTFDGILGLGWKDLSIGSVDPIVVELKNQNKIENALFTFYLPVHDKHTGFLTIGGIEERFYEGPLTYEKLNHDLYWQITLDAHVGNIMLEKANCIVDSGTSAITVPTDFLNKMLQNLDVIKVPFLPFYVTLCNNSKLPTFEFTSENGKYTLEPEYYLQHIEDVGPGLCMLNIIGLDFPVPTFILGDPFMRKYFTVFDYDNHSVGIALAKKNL
# Assay: Inhibition of Plasmodium falciparum plasmepsin-2 after 60 mins by fluorescence assay
# Conditions: not given
row,SMILES,inhibition
1,COc1ccc(C2(c3ccc(OC)cc3)NC(=O)N(C3CCCCC3)C2=O)cc1,inactive
2,COc1ccc(C2(c3ccc(OC)cc3)NC(=S)N(C3CCCCC3)C2=O)cc1,inactive

# Tested on: Plasmepsin IV (Plasmodium falciparum)
# Assay: Inhibition of Plasmodium falciparum plasmepsin-4 after 60 mins by fluorescence assay
# Conditions: not given
row,SMILES,inhibition
1,COc1ccc(C2(c3ccc(OC)cc3)NC(=O)N(C3CCCCC3)C2=O)cc1,inactive
